Results pooled from the literature.
Protocols differ between the studies behind these lines.
Cell line: MDA-MB-231
Observed: cell growth or viability

COc1cc2c(cc1OS(N)(=O)=O)CCN(Cc1cc(Cl)c(OC)c(OC)c1)C2 — GI50 (WST-1; 96 h): 40 nM
COc1ccc(OC)c(CN2CCc3cc(O)c(OC)cc3C2)c1 — GI50 (WST-1; 96 h): 37000 nM
CCOc1c(OC)cc(CN2CCc3cc(OS(N)(=O)=O)c(OC)cc3C2)cc1OC — GI50 (WST-1; 96 h): 70 nM
Cc1cc2c(cc1N1C(=O)c3cccc4c(CCCO)ccc(c34)C1=O)n(C)c(=O)n2C (racemic) — GI50 (resazurin): > 10000 nM
COc1cc2c(cc1OS(N)(=O)=O)CCN(Cc1ccc(OC)c(OC)c1OC)C2 — GI50 (WST-1; 96 h): 11900 nM
COc1cccc2c1C(=O)c1c(O)c3c(c(O)c1C2=O)C[C@@](O)(C(=O)CO)C[C@@H]3O[C@H]1C[C@H](N)[C@H](O)[C@H](C)O1 — GI50 (MTT; 72 h): 53.3 nM
COc1ccc(OC)c(CN2CCc3cc(OS(N)(=O)=O)c(OC)cc3C2)c1 — GI50 (WST-1; 96 h): 1850 nM
CC(=O)c1c(C)c2cnc(Nc3ccc(N4CCNCC4)cn3)nc2n(C2CCCC2)c1=O — GI50 (resazurin): 250 nM
COc1cc2c(cc1O)CC[C@@H]1[C@@H]2CC[C@]2(C)[C@@H](O)CC[C@@H]12 — GI50 (48 h): 1700 nM
COc1cc2c(cc1O)CCN(Cc1cc(Br)c(OC)c(OC)c1)C2 — GI50 (WST-1; 96 h): 200 nM
